Measurements reported in ChEMBL document CHEMBL3352236, “Discovery and molecular modeling of novel 1-indolyl acetate--5-nitroimidazole targeting tubulin polymerization as antiproliferative agents” (Eur J Med Chem, 2014).

Assays:
[1] = Cytotoxicity against human macrophages assessed as reduction in cell viability after 24 hrs by MTT assay; assay type: cell-based, Macrophage
Procedure, shortened: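 Human macrophages at 5*10⁵ cells per well treated with a range of compound concentrations for 24 h at 37 °C, 5% CO₂. MTT (4 mg/mL) added and left 4 h, then centrifugation at 1200 rcf for 5 min and formazan dissolved in DMSO. Absorbance read at 570 nm. Triplicate wells, assay run three times, mean CC50 (50% viability loss) ± SD reported.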

[2] = test system: U-251; assay: Antiproliferative activity against human U251 cells after 24 to 48 hrs by CKK8 assay; assay type: functional, cell-based
Procedure, shortened: (§1)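 CCK-8 assay. 1–5 × 10³ cells per well grown at 37 °C for 12 h, then exposed to rising compound concentrations in 10% FBS for 24 or 48 h. CCK-8 dye added and incubated 1–2 h at 37 °C, […]. Percent inhibition or IC50 taken relative to DMSO-treated control wells.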

[3] = test system: HeLa; assay: Antiproliferative activity against human HeLa cells after 24 to 48 hrs by CKK8 assay; assay type: functional, cell-based; procedure, shortened: as §1
[4] = biological target: Tubulin (Bos taurus, UniProt Q6B856+Q862L2+Q862F3); assay: Inhibition of bovine brain tubulin preincubated for 20 mins by turbidimetry
[5] = test system: A549; assay: Antiproliferative activity against human A549 cells after 24 to 48 hrs by CKK8 assay; assay type: functional, cell-based; procedure, shortened: as §1

Question: With `O=C(OCCn1c([N+](=O)[O-])cnc1/C=C/c1ccc(Cl)cc1)c1c[nH]c2ccccc12` as the molecule, how does the CC50 at 24 h [1] read?
Answer: 104 µM

Question: And the IC50 [2]?
Answer: 3.23 µM

Question: What about the IC50 [3] of the same molecule?
Answer: 3.77 µM

Question: And the IC50 [4]?
Answer: 98.8 µM

Question: And the IC50 [5]?
Answer: 4.51 µM

Question: With `O=C(OCCn1c([N+](=O)[O-])cnc1/C=C/c1ccccc1Cl)c1c[nH]c2ccccc12` as the molecule, how does the CC50 at 24 h [1] read?
Answer: 132 µM

Question: What about the IC50 [2] of the same molecule?
Answer: 2.98 µM

Question: What about the IC50 [3] of the same molecule?
Answer: 3.1 µM

Question: And the IC50 [4]?
Answer: 71.2 µM

Question: What about the IC50 [5] of the same molecule?
Answer: 4.24 µM

Question: For `O=C(OCCn1c([N+](=O)[O-])cnc1/C=C/c1cccc(Cl)c1)c1c[nH]c2ccccc12`, which CC50 at 24 h [1] is on record?
Answer: 156 µM

Question: And the IC50 [2]?
Answer: 4.08 µM

Question: What about the IC50 [3] of the same molecule?
Answer: 4.21 µM

Question: And the IC50 [4]?
Answer: 103 µM

Question: And the IC50 [5]?
Answer: 5.02 µM

Question: What does the source list for `O=C(OCCn1c([N+](=O)[O-])cnc1/C=C\c1ccccc1Br)c1c[nH]c2ccccc12`?
Answer: CC50 at 24 h [1]: 145 µM; IC50 [2]: 3.09 µM; IC50 [3]: 4.12 µM; IC50 [4]: 112.2 µM; IC50 [5]: 5.11 µM

Question: Which results are given for `O=C(OCCn1c([N+](=O)[O-])cnc1/C=C\c1cccc(Br)c1)c1c[nH]c2ccccc12`?
Answer: CC50 at 24 h [1]: 164 µM; IC50 [2]: 3.87 µM; IC50 [3]: 4.81 µM; IC50 [4]: 162 µM; IC50 [5]: 6.03 µM

Question: With `O=C(OCCn1c([N+](=O)[O-])cnc1/C=C\c1ccc(Br)cc1)c1c[nH]c2ccccc12` as the molecule, how does the CC50 at 24 h [1] read?
Answer: 98 µM

Question: What about the IC50 [2] of the same molecule?
Answer: 3.89 µM

Question: And the IC50 [3]?
Answer: 4.8 µM

Question: What about the IC50 [4] of the same molecule?
Answer: 123.3 µM

Question: What about the IC50 [5] of the same molecule?
Answer: 5.55 µM

Question: Which CC50 at 24 h [1] does the source give for `O=C(OCCn1c([N+](=O)[O-])cnc1/C=C\c1ccccc1[N+](=O)[O-])c1c[nH]c2ccccc12` here?
Answer: 109 µM

Question: What about the IC50 [2] of the same molecule?
Answer: 1.11 µM

Question: What about the IC50 [3] of the same molecule?
Answer: 1.24 µM

Question: And the IC50 [4]?
Answer: 6.3 µM

Question: And the IC50 [5]?
Answer: 2.12 µM

Question: What does the source list for `O=C(OCCn1c([N+](=O)[O-])cnc1/C=C\c1cccc([N+](=O)[O-])c1)c1c[nH]c2ccccc12`?
Answer: CC50 at 24 h [1]: 123 µM; IC50 [2]: 2.81 µM; IC50 [3]: 2.01 µM; IC50 [4]: 19.5 µM; IC50 [5]: 2.86 µM

Question: Which CC50 at 24 h [1] does the source give for `O=C(OCCn1c([N+](=O)[O-])cnc1/C=C\c1ccc([N+](=O)[O-])cc1)c1c[nH]c2ccccc12` here?
Answer: 200 µM

Question: And the IC50 [2]?
Answer: 2.03 µM

Question: What about the IC50 [3] of the same molecule?
Answer: 1.79 µM

Question: What about the IC50 [4] of the same molecule?
Answer: 6.9 µM

Question: What about the IC50 [5] of the same molecule?
Answer: 2.01 µM

Question: Which CC50 at 24 h [1] does the source give for `Cc1ccccc1/C=C\c1ncc([N+](=O)[O-])n1CCOC(=O)c1c[nH]c2ccccc12` here?
Answer: 202 µM

Question: And the IC50 [2]?
Answer: 2.79 µM

Question: What about the IC50 [3] of the same molecule?
Answer: 4.43 µM

Question: And the IC50 [4]?
Answer: 67.2 µM

Question: And the IC50 [5]?
Answer: 4.02 µM

Question: For `Cc1cccc(/C=C\c2ncc([N+](=O)[O-])n2CCOC(=O)c2c[nH]c3ccccc23)c1`, which CC50 at 24 h [1] is on record?
Answer: 154 µM

Question: What about the IC50 [2] of the same molecule?
Answer: 3.02 µM

Question: What about the IC50 [3] of the same molecule?
Answer: 3.77 µM

Question: What about the IC50 [4] of the same molecule?
Answer: 75.3 µM

Question: And the IC50 [5]?
Answer: 4.32 µM

Question: Which results are given for `Cc1ccc(/C=C\c2ncc([N+](=O)[O-])n2CCOC(=O)c2c[nH]c3ccccc23)cc1`?
Answer: CC50 at 24 h [1]: 123 µM; IC50 [2]: 3.11 µM; IC50 [3]: 2.28 µM; IC50 [4]: 45.2 µM; IC50 [5]: 3.88 µM

Question: With `COc1ccccc1/C=C\c1ncc([N+](=O)[O-])n1CCOC(=O)c1c[nH]c2ccccc12` as the molecule, how does the CC50 at 24 h [1] read?
Answer: 77 µM

Question: What about the IC50 [2] of the same molecule?
Answer: 4.09 µM

Question: What about the IC50 [3] of the same molecule?
Answer: 3.23 µM

Question: And the IC50 [4]?
Answer: 21.4 µM

Question: What about the IC50 [5] of the same molecule?
Answer: 3.11 µM

Question: Which CC50 at 24 h [1] does the source give for `COc1cccc(/C=C\c2ncc([N+](=O)[O-])n2CCOC(=O)c2c[nH]c3ccccc23)c1` here?
Answer: 89 µM

Question: And the IC50 [2]?
Answer: 2.76 µM

Question: And the IC50 [3]?
Answer: 4.01 µM

Question: And the IC50 [4]?
Answer: 67.7 µM

Question: And the IC50 [5]?
Answer: 4.09 µM

Question: Which CC50 at 24 h [1] does the source give for `COc1ccc(/C=C\c2ncc([N+](=O)[O-])n2CCOC(=O)c2c[nH]c3ccccc23)cc1` here?
Answer: 106 µM

Question: And the IC50 [2]?
Answer: 3.07 µM

Question: And the IC50 [3]?
Answer: 3.88 µM

Question: What about the IC50 [4] of the same molecule?
Answer: 50.3 µM

Question: And the IC50 [5]?
Answer: 3.97 µM

Question: With `O=C(OCCn1c([N+](=O)[O-])cnc1/C=C\c1ccc(Cl)cc1Cl)c1c[nH]c2ccccc12` as the molecule, how does the CC50 at 24 h [1] read?
Answer: 287 µM

Question: What about the IC50 [2] of the same molecule?
Answer: 0.87 µM

Question: What about the IC50 [3] of the same molecule?
Answer: 1.05 µM

Question: What about the IC50 [4] of the same molecule?
Answer: 2.4 µM

Question: What about the IC50 [5] of the same molecule?
Answer: 2 µM

Question: For `O=C(OCCn1c([N+](=O)[O-])cnc1/C=C\c1cccc2ccccc12)c1c[nH]c2ccccc12`, which CC50 at 24 h [1] is on record?
Answer: 158 µM

Question: What about the IC50 [2] of the same molecule?
Answer: 12.8 µM

Question: And the IC50 [3]?
Answer: 10.1 µM

Question: What about the IC50 [4] of the same molecule?
Answer: 186.5 µM

Question: And the IC50 [5]?
Answer: 7.02 µM

Question: For `O=C(OCCn1c([N+](=O)[O-])cnc1/C=C\c1ccccc1)c1c[nH]c2ccccc12`, which CC50 at 24 h [1] is on record?
Answer: 105 µM

Question: What about the IC50 [2] of the same molecule?
Answer: 16.9 µM

Question: What about the IC50 [3] of the same molecule?
Answer: 13.6 µM

Question: And the IC50 [4]?
Answer: 204.1 µM

Question: What about the IC50 [5] of the same molecule?
Answer: 8.43 µM

Question: Which IC50 [2] does the source give for `COc1ccc(/C=C\c2cc(OC)c(OC)c(OC)c2)cc1O` [COMBRETASTATIN A4] here?
Answer: 0.54 µM

Question: What about the IC50 [3] of the same molecule?
Answer: 1.44 µM

Question: And the IC50 [5]?
Answer: 2.79 µM
